ChEMBL document CHEMBL4138284, “Biomimetic Stereoselective Sulfa-Michael Addition Leads to Platensimycin and Platencin Sulfur Analogues against Methicillin-Resistant Staphylococcus aureus” (J Nat Prod, 2018)
In brackets after ≈: the same amount, converted by molar mass.

Test system: Staphylococcus aureus
Assay: Antibacterial activity against methicillin-sensitive Staphylococcus aureus isolate 1 incubated overnight by agar dilution method
Format: functional
Conditions: not given
Method in brief: (§1)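 MIC by agar dilution. Strains were grown overnight in LB broth and diluted, then about 10^4 CFU (2 μL spots) were spotted onto LB agar plates containing test compound at 0.5 to 8 μg mL−1 agar. Plates were incubated overnight at 37 °C and inspected for growth. Clinical MSSA and MRSA isolates came from local hospitals.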

Row | SMILES | MIC
1 | C=C1C[C@@]23CCC1C[C@@H]2[C@](C)(CCC(=O)Nc1c(O)ccc(C(=O)O)c1O)C(=O)C[C@@H]3SC(C)=O (single isomer, unassigned) | 1 µg/mL (≈ 1.99 µM)
2 | C=C1C[C@@]23CCC1C[C@@H]2[C@](C)(CCC(=O)Nc1c(O)ccc(C(=O)O)c1O)C(=O)C[C@@H]3Sc1ccc(C)cc1 (single isomer, unassigned) | 1 µg/mL (≈ 1.82 µM)
3 | CC(=O)NC[C@H]1CN(c2ccc(N3CCOCC3)c(F)c2)C(=O)O1 [LINEZOLID] | 1 µg/mL (≈ 2.96 µM)
4 | C=C1C[C@@]23C=CC(=O)[C@@](C)(CCC(=O)Nc4c(O)ccc(C(=O)O)c4O)[C@@H]2C[C@@H]1CC3 [PLATENCIN] | 1 µg/mL (≈ 2.35 µM)

Test system: Staphylococcus aureus
Assay: Antibacterial activity against methicillin-resistant Staphylococcus aureus isolate 7 incubated overnight by agar dilution method
Format: functional
Conditions: not given
Method in brief: as §1

Row | SMILES | MIC
5 | C=C1C[C@@]23CCC1C[C@@H]2[C@](C)(CCC(=O)Nc1c(O)ccc(C(=O)O)c1O)C(=O)C[C@@H]3SC(C)=O (single isomer, unassigned) | 2 µg/mL (≈ 3.99 µM)
6 | C=C1C[C@@]23CCC1C[C@@H]2[C@](C)(CCC(=O)Nc1c(O)ccc(C(=O)O)c1O)C(=O)C[C@@H]3Sc1ccc(C)cc1 (single isomer, unassigned) | 2 µg/mL (≈ 3.64 µM)
7 | CC(=O)NC[C@H]1CN(c2ccc(N3CCOCC3)c(F)c2)C(=O)O1 [LINEZOLID] | 1 µg/mL (≈ 2.96 µM)
8 | C=C1C[C@@]23C=CC(=O)[C@@](C)(CCC(=O)Nc4c(O)ccc(C(=O)O)c4O)[C@@H]2C[C@@H]1CC3 [PLATENCIN] | 1 µg/mL (≈ 2.35 µM)

Test system: Staphylococcus aureus
Assay: Antibacterial activity against methicillin-resistant Staphylococcus aureus isolate 9 incubated overnight by agar dilution method
Format: functional
Conditions: not given
Method in brief: as §1

Row | SMILES | MIC
9 | C=C1C[C@@]23CCC1C[C@@H]2[C@](C)(CCC(=O)Nc1c(O)ccc(C(=O)O)c1O)C(=O)C[C@@H]3SC(C)=O (single isomer, unassigned) | 2 µg/mL (≈ 3.99 µM)
10 | C=C1C[C@@]23CCC1C[C@@H]2[C@](C)(CCC(=O)Nc1c(O)ccc(C(=O)O)c1O)C(=O)C[C@@H]3Sc1ccc(C)cc1 (single isomer, unassigned) | 1 µg/mL (≈ 1.82 µM)
11 | CC(=O)NC[C@H]1CN(c2ccc(N3CCOCC3)c(F)c2)C(=O)O1 [LINEZOLID] | 1 µg/mL (≈ 2.96 µM)
12 | C=C1C[C@@]23C=CC(=O)[C@@](C)(CCC(=O)Nc4c(O)ccc(C(=O)O)c4O)[C@@H]2C[C@@H]1CC3 [PLATENCIN] | 1 µg/mL (≈ 2.35 µM)

Test system: Staphylococcus aureus
Assay: Antibacterial activity against Staphylococcus aureus ATCC 29213 incubated overnight by agar dilution method
Format: functional
Conditions: not given
Method in brief: as §1

Row | SMILES | MIC
13 | C=C1C[C@@]23CCC1C[C@@H]2[C@](C)(CCC(=O)Nc1c(O)ccc(C(=O)O)c1O)C(=O)C[C@@H]3SC(C)=O (single isomer, unassigned) | 4 µg/mL (≈ 7.97 µM)
14 | C=C1C[C@@]23CCC1C[C@@H]2[C@](C)(CCC(=O)Nc1c(O)ccc(C(=O)O)c1O)C(=O)C[C@@H]3Sc1ccc(C)cc1 (single isomer, unassigned) | 2 µg/mL (≈ 3.64 µM)
15 | CC(=O)NC[C@H]1CN(c2ccc(N3CCOCC3)c(F)c2)C(=O)O1 [LINEZOLID] | 1 µg/mL (≈ 2.96 µM)
16 | C=C1C[C@@]23C=CC(=O)[C@@](C)(CCC(=O)Nc4c(O)ccc(C(=O)O)c4O)[C@@H]2C[C@@H]1CC3 [PLATENCIN] | 1 µg/mL (≈ 2.35 µM)

Test system: not listed separately
Assay: Stability of the compound in PBS at pH 7.1 at 0.1 mg/ml after 16 hrs by HPLC analysis
Format: physicochemical
Conditions: buffer, pH 7.1, 16 h
Method in brief: (§2)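 Compound at 0.1 mg mL−1 dissolved in 1 mM PBS at the stated pH. Held at 37 °C for 16 h. Remaining compound and retro-Michael reversion products analysed by HPLC.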

Row | SMILES | Stability
17 | C=C1C[C@@]23CCC1C[C@@H]2[C@](C)(CCC(=O)Nc1c(O)ccc(C(=O)O)c1O)C(=O)C[C@@H]3SC(C)=O (single isomer, unassigned) | Stable

Test system: Staphylococcus aureus
Assay: Antibacterial activity against methicillin-resistant Staphylococcus aureus isolate 11 incubated overnight by agar dilution method
Format: functional
Conditions: not given
Method in brief: as §1

Row | SMILES | MIC
18 | C=C1C[C@@]23CCC1C[C@@H]2[C@](C)(CCC(=O)Nc1c(O)ccc(C(=O)O)c1O)C(=O)C[C@@H]3SC(C)=O (single isomer, unassigned) | 4 µg/mL (≈ 7.97 µM)
19 | C=C1C[C@@]23CCC1C[C@@H]2[C@](C)(CCC(=O)Nc1c(O)ccc(C(=O)O)c1O)C(=O)C[C@@H]3Sc1ccc(C)cc1 (single isomer, unassigned) | 2 µg/mL (≈ 3.64 µM)
20 | CC(=O)NC[C@H]1CN(c2ccc(N3CCOCC3)c(F)c2)C(=O)O1 [LINEZOLID] | 1 µg/mL (≈ 2.96 µM)
21 | C=C1C[C@@]23C=CC(=O)[C@@](C)(CCC(=O)Nc4c(O)ccc(C(=O)O)c4O)[C@@H]2C[C@@H]1CC3 [PLATENCIN] | 1 µg/mL (≈ 2.35 µM)

Test system: not listed separately
Assay: Stability of the compound in PBS at pH 5.8 at 0.1 mg/ml after 16 hrs by HPLC analysis
Format: physicochemical
Conditions: buffer, pH 5.8, 16 h
Method in brief: as §2

Row | SMILES | Stability
22 | C=C1C[C@@]23CCC1C[C@@H]2[C@](C)(CCC(=O)Nc1c(O)ccc(C(=O)O)c1O)C(=O)C[C@@H]3SC(C)=O (single isomer, unassigned) | Stable

Test system: Staphylococcus aureus
Assay: Antibacterial activity against methicillin-sensitive Staphylococcus aureus isolate 4 incubated overnight by agar dilution method
Format: functional
Conditions: not given
Method in brief: as §1

Row | SMILES | MIC
23 | C=C1C[C@@]23CCC1C[C@@H]2[C@](C)(CCC(=O)Nc1c(O)ccc(C(=O)O)c1O)C(=O)C[C@@H]3SC(C)=O (single isomer, unassigned) | 1 µg/mL (≈ 1.99 µM)
24 | C=C1C[C@@]23CCC1C[C@@H]2[C@](C)(CCC(=O)Nc1c(O)ccc(C(=O)O)c1O)C(=O)C[C@@H]3Sc1ccc(C)cc1 (single isomer, unassigned) | 0.5 µg/mL (≈ 0.91 µM)
25 | CC(=O)NC[C@H]1CN(c2ccc(N3CCOCC3)c(F)c2)C(=O)O1 [LINEZOLID] | 1 µg/mL (≈ 2.96 µM)
26 | C=C1C[C@@]23C=CC(=O)[C@@](C)(CCC(=O)Nc4c(O)ccc(C(=O)O)c4O)[C@@H]2C[C@@H]1CC3 [PLATENCIN] | 1 µg/mL (≈ 2.35 µM)

Test system: Staphylococcus aureus
Assay: Antibacterial activity against methicillin-sensitive Staphylococcus aureus isolate 3 incubated overnight by agar dilution method
Format: functional
Conditions: not given
Method in brief: as §1

Row | SMILES | MIC
27 | C=C1C[C@@]23CCC1C[C@@H]2[C@](C)(CCC(=O)Nc1c(O)ccc(C(=O)O)c1O)C(=O)C[C@@H]3SC(C)=O (single isomer, unassigned) | 1 µg/mL (≈ 1.99 µM)
28 | C=C1C[C@@]23CCC1C[C@@H]2[C@](C)(CCC(=O)Nc1c(O)ccc(C(=O)O)c1O)C(=O)C[C@@H]3Sc1ccc(C)cc1 (single isomer, unassigned) | 0.5 µg/mL (≈ 0.91 µM)
29 | CC(=O)NC[C@H]1CN(c2ccc(N3CCOCC3)c(F)c2)C(=O)O1 [LINEZOLID] | 1 µg/mL (≈ 2.96 µM)
30 | C=C1C[C@@]23C=CC(=O)[C@@](C)(CCC(=O)Nc4c(O)ccc(C(=O)O)c4O)[C@@H]2C[C@@H]1CC3 [PLATENCIN] | 1 µg/mL (≈ 2.35 µM)

Test system: Staphylococcus aureus
Assay: Antibacterial activity against methicillin-resistant Staphylococcus aureus isolate 6 incubated overnight by agar dilution method
Format: functional
Conditions: not given
Method in brief: as §1

Row | SMILES | MIC
31 | C=C1C[C@@]23CCC1C[C@@H]2[C@](C)(CCC(=O)Nc1c(O)ccc(C(=O)O)c1O)C(=O)C[C@@H]3SC(C)=O (single isomer, unassigned) | 2 µg/mL (≈ 3.99 µM)
32 | C=C1C[C@@]23CCC1C[C@@H]2[C@](C)(CCC(=O)Nc1c(O)ccc(C(=O)O)c1O)C(=O)C[C@@H]3Sc1ccc(C)cc1 (single isomer, unassigned) | 1 µg/mL (≈ 1.82 µM)
33 | CC(=O)NC[C@H]1CN(c2ccc(N3CCOCC3)c(F)c2)C(=O)O1 [LINEZOLID] | 1 µg/mL (≈ 2.96 µM)
34 | C=C1C[C@@]23C=CC(=O)[C@@](C)(CCC(=O)Nc4c(O)ccc(C(=O)O)c4O)[C@@H]2C[C@@H]1CC3 [PLATENCIN] | 1 µg/mL (≈ 2.35 µM)

Test system: Staphylococcus aureus
Assay: Antibacterial activity against methicillin-resistant Staphylococcus aureus isolate 10 incubated overnight by agar dilution method
Format: functional
Conditions: not given
Method in brief: as §1

Row | SMILES | MIC
35 | C=C1C[C@@]23CCC1C[C@@H]2[C@](C)(CCC(=O)Nc1c(O)ccc(C(=O)O)c1O)C(=O)C[C@@H]3SC(C)=O (single isomer, unassigned) | 2 µg/mL (≈ 3.99 µM)
36 | C=C1C[C@@]23CCC1C[C@@H]2[C@](C)(CCC(=O)Nc1c(O)ccc(C(=O)O)c1O)C(=O)C[C@@H]3Sc1ccc(C)cc1 (single isomer, unassigned) | 1 µg/mL (≈ 1.82 µM)
37 | CC(=O)NC[C@H]1CN(c2ccc(N3CCOCC3)c(F)c2)C(=O)O1 [LINEZOLID] | 1 µg/mL (≈ 2.96 µM)
38 | C=C1C[C@@]23C=CC(=O)[C@@](C)(CCC(=O)Nc4c(O)ccc(C(=O)O)c4O)[C@@H]2C[C@@H]1CC3 [PLATENCIN] | 1 µg/mL (≈ 2.35 µM)

Test system: Staphylococcus aureus
Assay: Antibacterial activity against methicillin-resistant Staphylococcus aureus isolate 8 incubated overnight by agar dilution method
Format: functional
Conditions: not given
Method in brief: as §1

Row | SMILES | MIC
39 | C=C1C[C@@]23CCC1C[C@@H]2[C@](C)(CCC(=O)Nc1c(O)ccc(C(=O)O)c1O)C(=O)C[C@@H]3SC(C)=O (single isomer, unassigned) | 2 µg/mL (≈ 3.99 µM)
40 | C=C1C[C@@]23CCC1C[C@@H]2[C@](C)(CCC(=O)Nc1c(O)ccc(C(=O)O)c1O)C(=O)C[C@@H]3Sc1ccc(C)cc1 (single isomer, unassigned) | 1 µg/mL (≈ 1.82 µM)
41 | CC(=O)NC[C@H]1CN(c2ccc(N3CCOCC3)c(F)c2)C(=O)O1 [LINEZOLID] | 1 µg/mL (≈ 2.96 µM)
42 | C=C1C[C@@]23C=CC(=O)[C@@](C)(CCC(=O)Nc4c(O)ccc(C(=O)O)c4O)[C@@H]2C[C@@H]1CC3 [PLATENCIN] | 1 µg/mL (≈ 2.35 µM)

Test system: Staphylococcus aureus
Assay: Antibacterial activity against methicillin-resistant Staphylococcus aureus isolate 5 incubated overnight by agar dilution method
Format: functional
Conditions: not given
Method in brief: as §1

Row | SMILES | MIC
43 | C=C1C[C@@]23CCC1C[C@@H]2[C@](C)(CCC(=O)Nc1c(O)ccc(C(=O)O)c1O)C(=O)C[C@@H]3SC(C)=O (single isomer, unassigned) | 2 µg/mL (≈ 3.99 µM)
44 | C=C1C[C@@]23CCC1C[C@@H]2[C@](C)(CCC(=O)Nc1c(O)ccc(C(=O)O)c1O)C(=O)C[C@@H]3Sc1ccc(C)cc1 (single isomer, unassigned) | 2 µg/mL (≈ 3.64 µM)
45 | CC(=O)NC[C@H]1CN(c2ccc(N3CCOCC3)c(F)c2)C(=O)O1 [LINEZOLID] | 1 µg/mL (≈ 2.96 µM)
46 | C=C1C[C@@]23C=CC(=O)[C@@](C)(CCC(=O)Nc4c(O)ccc(C(=O)O)c4O)[C@@H]2C[C@@H]1CC3 [PLATENCIN] | 1 µg/mL (≈ 2.35 µM)

Test system: Staphylococcus aureus
Assay: Antibacterial activity against methicillin-sensitive Staphylococcus aureus isolate 2 incubated overnight by agar dilution method
Format: functional
Conditions: not given
Method in brief: as §1

Row | SMILES | MIC
47 | C=C1C[C@@]23CCC1C[C@@H]2[C@](C)(CCC(=O)Nc1c(O)ccc(C(=O)O)c1O)C(=O)C[C@@H]3SC(C)=O (single isomer, unassigned) | 1 µg/mL (≈ 1.99 µM)
48 | C=C1C[C@@]23CCC1C[C@@H]2[C@](C)(CCC(=O)Nc1c(O)ccc(C(=O)O)c1O)C(=O)C[C@@H]3Sc1ccc(C)cc1 (single isomer, unassigned) | 0.5 µg/mL (≈ 0.91 µM)
49 | CC(=O)NC[C@H]1CN(c2ccc(N3CCOCC3)c(F)c2)C(=O)O1 [LINEZOLID] | 1 µg/mL (≈ 2.96 µM)
50 | C=C1C[C@@]23C=CC(=O)[C@@](C)(CCC(=O)Nc4c(O)ccc(C(=O)O)c4O)[C@@H]2C[C@@H]1CC3 [PLATENCIN] | 1 µg/mL (≈ 2.35 µM)
